Square brackets hold non-standard residues; d marks the D form. Peptide text beside a SMILES is read from it. * marks the point of attachment. ξ: configuration not given here. Acryloyl(3-(3-pyridyl),E) = O=C(/C=C/c1cccnc1)*; NMeF = CN[C@@H](Cc1ccccc1)C(=O)O; ξW = NC(Cc1c[nH]c2ccccc12)C(=O)O; NMeD = CN[C@@H](CC(=O)O)C(=O)O; X1 = O=C(/C=C/c1ccc(O)cc1)*; X2 = O=C(/C=C/c1cccs1)*; Boc = CC(C)(C)OC(=O)*
Assays:
[1] = target: Cholecystokinin B receptor (Cavia porcellus); assay: In vitro binding for inhibition of [125I]- Bolton-Hunter-CCK-8 binding in guinea pig cortex
Rattus norvegicus = assay: Compound was evaluated for Appetite suppression, based on intake of liquid diet by food-deprived rats for 1 h following intraperitoneal injection; assay type: functional; details: ip
Method in brief: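 Rats are food-deprived, dosed intraperitoneally, and their liquid diet intake over the following 1 h is measured as the appetite suppression read-out.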

[2] = target: Cholecystokinin A receptor (Cavia porcellus); assay: In vitro inhibition of [125I]CCK-8 binding to guinea pig pancreas
[3] = target: T1, Cholecystokinin receptor type A (Cavia porcellus) (UniProt Q63931); assay: Percent maximal stimulation of phosphatidylinositol hydrolysis in guinea pig pancreatic acini (CCK-A receptors) relative to CCK-8; assay type: functional
T1 sequence (whole entry): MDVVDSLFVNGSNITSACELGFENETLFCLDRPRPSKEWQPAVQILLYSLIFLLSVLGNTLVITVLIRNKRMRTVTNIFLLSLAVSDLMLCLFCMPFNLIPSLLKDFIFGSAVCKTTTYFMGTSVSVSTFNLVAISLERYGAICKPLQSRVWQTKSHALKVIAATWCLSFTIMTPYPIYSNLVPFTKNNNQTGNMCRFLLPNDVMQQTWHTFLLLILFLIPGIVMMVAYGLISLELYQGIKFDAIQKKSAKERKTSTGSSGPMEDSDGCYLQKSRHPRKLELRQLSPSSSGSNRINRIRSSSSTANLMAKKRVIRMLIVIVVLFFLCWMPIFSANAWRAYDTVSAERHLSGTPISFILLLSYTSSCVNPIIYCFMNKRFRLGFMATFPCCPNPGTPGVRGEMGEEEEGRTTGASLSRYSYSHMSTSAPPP
Method in brief: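 Functional CCK-A assay in guinea pig pancreatic acini. Phosphatidylinositol hydrolysis is measured and expressed as percent of the maximal stimulation produced by CCK-8.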

Hydrolysis [3] | Structure (SMILES) | ED50 (Rattus norvegicus) | further results
 | CN(C(=O)[C@H](CC(=O)O)NC(=O)[C@H](CCCCNC(=O)/C=C/c1cccnc1)NC(=O)[C@H](Cc1c[nH]c2ccccc12)NC(=O)OC(C)(C)C)[C@@H](Cc1ccccc1)C(N)=O (Boc-WK(Acryloyl(3-(3-pyridyl),E))D[NMeF]-NH2) [listing 1 of 2 here] |  | IC50 [1]: 0.128 µM
 | CN(C(=O)[C@H](CC(=O)O)NC(=O)[C@H](CCCCNC(=O)/C=C/c1cccnc1)NC(=O)[C@H](Cc1c[nH]c2ccccc12)NC(=O)OC(C)(C)C)[C@@H](Cc1ccccc1)C(N)=O (Boc-WK(Acryloyl(3-(3-pyridyl),E))D[NMeF]-NH2) [listing 2 of 2 here] | 2.52 µmol/kg | 
 | CN(C(=O)[C@H](CCCCNC(=O)/C=C/c1cccnc1)NC(=O)[C@H](Cc1c[nH]c2ccccc12)NC(=O)OC(C)(C)C)[C@@H](CC(=O)O)C(=O)N[C@@H](Cc1ccccc1)C(N)=O (Boc-WK(Acryloyl(3-(3-pyridyl),E))[NMeD]F-NH2) [listing 1 of 2 here] |  | IC50 [1]: 10.4 µM; IC50 [2]: 0.041 µM
 | CN(C(=O)[C@H](CCCCNC(=O)/C=C/c1cccnc1)NC(=O)[C@H](Cc1c[nH]c2ccccc12)NC(=O)OC(C)(C)C)[C@@H](CC(=O)O)C(=O)N[C@@H](Cc1ccccc1)C(N)=O (Boc-WK(Acryloyl(3-(3-pyridyl),E))[NMeD]F-NH2) [listing 2 of 2 here] | 0.036 µmol/kg | 
 | CN(C(=O)[C@H](CCCCNC(=O)/C=C/c1cccnc1)NC(=O)[C@H](Cc1c[nH]c2ccccc12)NC(=O)OC(C)(C)C)[C@@H](CC(=O)O)C(=O)N(C)[C@@H](Cc1ccccc1)C(N)=O (Boc-WK(Acryloyl(3-(3-pyridyl),E))[NMeD][NMeF]-NH2) [listing 1 of 2 here] |  | IC50 [2]: 0.05 µM
 | CN(C(=O)[C@H](CCCCNC(=O)/C=C/c1cccnc1)NC(=O)[C@H](Cc1c[nH]c2ccccc12)NC(=O)OC(C)(C)C)[C@@H](CC(=O)O)C(=O)N(C)[C@@H](Cc1ccccc1)C(N)=O (Boc-WK(Acryloyl(3-(3-pyridyl),E))[NMeD][NMeF]-NH2) [listing 2 of 2 here] | 0.016 µmol/kg | 
 | CN(C(=O)[C@H](CC(=O)O)NC(=O)[C@H](CCCCNC(=O)/C=C/c1ccc(O)cc1)NC(=O)[C@H](Cc1c[nH]c2ccccc12)NC(=O)OC(C)(C)C)[C@@H](Cc1ccccc1)C(N)=O (Boc-WK(X1)D[NMeF]-NH2) | 0.413 µmol/kg | 
 | CN(C(=O)[C@H](CCCCNC(=O)/C=C/c1ccc(O)cc1)NC(=O)[C@H](Cc1c[nH]c2ccccc12)NC(=O)OC(C)(C)C)[C@@H](CC(=O)O)C(=O)N[C@@H](Cc1ccccc1)C(N)=O (Boc-WK(X1)[NMeD]F-NH2) [listing 1 of 2 here] |  | IC50 [1]: 5.81 µM; IC50 [2]: 0.005 µM
 | CN(C(=O)[C@H](CCCCNC(=O)/C=C/c1ccc(O)cc1)NC(=O)[C@H](Cc1c[nH]c2ccccc12)NC(=O)OC(C)(C)C)[C@@H](CC(=O)O)C(=O)N[C@@H](Cc1ccccc1)C(N)=O (Boc-WK(X1)[NMeD]F-NH2) [listing 2 of 2 here] | 0.018 µmol/kg | 
 | CN(C(=O)[C@H](CCCCNC(=O)/C=C/c1ccc(O)cc1)NC(=O)[C@H](Cc1c[nH]c2ccccc12)NC(=O)OC(C)(C)C)[C@@H](CC(=O)O)C(=O)N(C)[C@@H](Cc1ccccc1)C(N)=O (Boc-WK(X1)[NMeD][NMeF]-NH2) [listing 1 of 2 here] |  | IC50 [1]: 13.6 µM; IC50 [2]: 0.009 µM
 | CN(C(=O)[C@H](CCCCNC(=O)/C=C/c1ccc(O)cc1)NC(=O)[C@H](Cc1c[nH]c2ccccc12)NC(=O)OC(C)(C)C)[C@@H](CC(=O)O)C(=O)N(C)[C@@H](Cc1ccccc1)C(N)=O (Boc-WK(X1)[NMeD][NMeF]-NH2) [listing 2 of 2 here] | 0.062 µmol/kg | 
 | CN(C(=O)[C@H](CC(=O)O)NC(=O)[C@H](CCCCNC(=O)/C=C/c1cccs1)NC(=O)[C@H](Cc1c[nH]c2ccccc12)NC(=O)OC(C)(C)C)[C@@H](Cc1ccccc1)C(N)=O (Boc-WK(X2)D[NMeF]-NH2) [listing 1 of 2 here] |  | IC50 [1]: 0.731 µM; IC50 [2]: 0.018 µM
 | CN(C(=O)[C@H](CC(=O)O)NC(=O)[C@H](CCCCNC(=O)/C=C/c1cccs1)NC(=O)[C@H](Cc1c[nH]c2ccccc12)NC(=O)OC(C)(C)C)[C@@H](Cc1ccccc1)C(N)=O (Boc-WK(X2)D[NMeF]-NH2) [listing 2 of 2 here] | 1.4 µmol/kg | 
 | CN(C(=O)[C@H](CCCCNC(=O)/C=C/c1cccs1)NC(=O)[C@H](Cc1c[nH]c2ccccc12)NC(=O)OC(C)(C)C)[C@@H](CC(=O)O)C(=O)N[C@@H](Cc1ccccc1)C(N)=O (Boc-WK(X2)[NMeD]F-NH2) [listing 1 of 2 here] |  | IC50 [1]: 4.577 µM; IC50 [2]: 0.035 µM
 | CN(C(=O)[C@H](CCCCNC(=O)/C=C/c1cccs1)NC(=O)[C@H](Cc1c[nH]c2ccccc12)NC(=O)OC(C)(C)C)[C@@H](CC(=O)O)C(=O)N[C@@H](Cc1ccccc1)C(N)=O (Boc-WK(X2)[NMeD]F-NH2) [listing 2 of 2 here] | 0.012 µmol/kg | 
 | CN(C(=O)[C@H](CCCCNC(=O)/C=C/c1cccs1)NC(=O)[C@H](Cc1c[nH]c2ccccc12)NC(=O)OC(C)(C)C)[C@@H](CC(=O)O)C(=O)N(C)[C@@H](Cc1ccccc1)C(N)=O (Boc-WK(X2)[NMeD][NMeF]-NH2) [listing 1 of 2 here] |  | IC50 [1]: 10.9 µM; IC50 [2]: 0.032 µM
 | CN(C(=O)[C@H](CCCCNC(=O)/C=C/c1cccs1)NC(=O)[C@H](Cc1c[nH]c2ccccc12)NC(=O)OC(C)(C)C)[C@@H](CC(=O)O)C(=O)N(C)[C@@H](Cc1ccccc1)C(N)=O (Boc-WK(X2)[NMeD][NMeF]-NH2) [listing 2 of 2 here] | 0.022 µmol/kg | 
88% | CN(C(=O)[C@H](CC(=O)O)NC(=O)[C@H](CCCCNC(=O)/C=C/c1cccnc1)NC(=O)C(Cc1c[nH]c2ccccc12)NC(=O)OC(C)(C)C)[C@@H](Cc1ccccc1)C(N)=O (some centres not stated) (Boc-[ξW]K(Acryloyl(3-(3-pyridyl),E))D[NMeF]-NH2) |  | 
98% | CN(C(=O)[C@H](CCCCNC(=O)/C=C/c1cccnc1)NC(=O)C(Cc1c[nH]c2ccccc12)NC(=O)OC(C)(C)C)[C@@H](CC(=O)O)C(=O)N[C@@H](Cc1ccccc1)C(N)=O (some centres not stated) (Boc-[ξW]K(Acryloyl(3-(3-pyridyl),E))[NMeD]F-NH2) |  | 
94% | CN(C(=O)[C@H](CCCCNC(=O)/C=C/c1cccnc1)NC(=O)C(Cc1c[nH]c2ccccc12)NC(=O)OC(C)(C)C)[C@@H](CC(=O)O)C(=O)N(C)[C@@H](Cc1ccccc1)C(N)=O (some centres not stated) (Boc-[ξW]K(Acryloyl(3-(3-pyridyl),E))[NMeD][NMeF]-NH2) |  | 
76% | CN(C(=O)[C@H](CC(=O)O)NC(=O)[C@H](CCCCNC(=O)/C=C/c1ccc(O)cc1)NC(=O)C(Cc1c[nH]c2ccccc12)NC(=O)OC(C)(C)C)[C@@H](Cc1ccccc1)C(N)=O (some centres not stated) (Boc-[ξW]K(X1)D[NMeF]-NH2) |  | 
101% | CN(C(=O)[C@H](CCCCNC(=O)/C=C/c1ccc(O)cc1)NC(=O)C(Cc1c[nH]c2ccccc12)NC(=O)OC(C)(C)C)[C@@H](CC(=O)O)C(=O)N[C@@H](Cc1ccccc1)C(N)=O (some centres not stated) (Boc-[ξW]K(X1)[NMeD]F-NH2) |  | 
91% | CN(C(=O)[C@H](CCCCNC(=O)/C=C/c1ccc(O)cc1)NC(=O)C(Cc1c[nH]c2ccccc12)NC(=O)OC(C)(C)C)[C@@H](CC(=O)O)C(=O)N(C)[C@@H](Cc1ccccc1)C(N)=O (some centres not stated) (Boc-[ξW]K(X1)[NMeD][NMeF]-NH2) |  | 
84% | CN(C(=O)[C@H](CC(=O)O)NC(=O)[C@H](CCCCNC(=O)/C=C/c1cccs1)NC(=O)C(Cc1c[nH]c2ccccc12)NC(=O)OC(C)(C)C)[C@@H](Cc1ccccc1)C(N)=O (some centres not stated) (Boc-[ξW]K(X2)D[NMeF]-NH2) |  | 
95% | CN(C(=O)[C@H](CCCCNC(=O)/C=C/c1cccs1)NC(=O)C(Cc1c[nH]c2ccccc12)NC(=O)OC(C)(C)C)[C@@H](CC(=O)O)C(=O)N[C@@H](Cc1ccccc1)C(N)=O (some centres not stated) (Boc-[ξW]K(X2)[NMeD]F-NH2) |  | 
93% | CN(C(=O)[C@H](CCCCNC(=O)/C=C/c1cccs1)NC(=O)C(Cc1c[nH]c2ccccc12)NC(=O)OC(C)(C)C)[C@@H](CC(=O)O)C(=O)N(C)[C@@H](Cc1ccccc1)C(N)=O (some centres not stated) (Boc-[ξW]K(X2)[NMeD][NMeF]-NH2) |  | 

From ChEMBL document CHEMBL1127521, “CCK-A-selective tetrapeptides containing lys(N epsilon)-amide residues: favorable in vivo and in vitro effects of N-methylation at the aspartyl residue” (J Med Chem, 1994)
